From PubChem
Shown are actives, neighbours in structure and some others; about 8.7% of the full set was active somewhere.
Ecoli tolC: growth inhibitors of E. coli tolC mutant, primary screen, strain BW25113 ΔtolC::kan, 384-well. OD615. growth inhibition, % at 10 µM (by protocol). 65,000 tested, 2.2% active;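 active = growth inhibition at or above a cutoff equal to the mean over every tested compound plus 3 SD, cut at about 60% in these data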;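 also: growth measured after 20 h incubation at 37 °C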
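Assay system: tolC-deleted E. coli BW25113. Medium: kanamycin-containing LB broth (50 µg/mL). Dosing: 10 µM final, single dose. Timing: bacterial growth with compound for 20 h at 37 °C. Detection: A615 absorbance measurement. Read-out basis: growth inhibition in percent.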
PostGolgi yeast: phenotypic screen on post-Golgi transport, primary screen. post-Golgi transport phenotypic cell assay. inhibition, % at 10 µM. 98,000 tested, 0.9% active;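 also: yeast cells grown in 1536-well plates; yeast grown about 18 h at 30C before absorbance read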
Ecoli WT expand: growth inhibitors of wild-type E. coli, primary screen, strain BW25113, expanded library, OD600; AID 710, 2007; growth inhibition, % at 100 µM; OD600 absorbance; 98,000 tested, 0.15% active;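 active = growth inhibition above about 50% at one test dose, limit read from the data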;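 also: growth measured after 20 h incubation at 37 °C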
PostGolgi ctrl: growth inhibition of yeast control strain, primary screen, counter-screen for post-Golgi transport modulator project. 98,000 tested, 5% active. efflux-deficient yeast background strain, growth absorbance A615, 16 h. inhibition, % at 10 µM
PTK2B oligo ant: antagonists of Pyk2 self-association, primary screen, Q293 cells, FERM NanoBiT luminescence, HTS | Protein-tyrosine kinase 2-beta (Homo sapiens), Q14289 | hits give low values | z-score (the deposit names both 25 µM and 10 µM) | 99,000 tested, 0.83% active | AID 1347419, 2020;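 active = Z-score of -3 or lower, scaled per plate to the spread of control and sample wells; inactive = z-score above -3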;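 also: negative z-score means lost luminescence so less FERM oligomerization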
Cav32 inh: Cav3.2 calcium influx blockers – cell-based, Fluo-4 calcium fluorescence, FDSS, MLSMR library, primary screen. 100,000 tested, 4% active. Cav3.2-expressing cells; hits give low values. AID 449739, 2010. Voltage-dependent T-type calcium channel subunit alpha-1H (Homo sapiens), O95180. B-score at 10 µM;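 active = single-dose well whose peak fluorescence ratio is a statistical outlier from its plate by either plate-standardised score or position-corrected B-score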
Target sequence (O95180 whole entry, looked up): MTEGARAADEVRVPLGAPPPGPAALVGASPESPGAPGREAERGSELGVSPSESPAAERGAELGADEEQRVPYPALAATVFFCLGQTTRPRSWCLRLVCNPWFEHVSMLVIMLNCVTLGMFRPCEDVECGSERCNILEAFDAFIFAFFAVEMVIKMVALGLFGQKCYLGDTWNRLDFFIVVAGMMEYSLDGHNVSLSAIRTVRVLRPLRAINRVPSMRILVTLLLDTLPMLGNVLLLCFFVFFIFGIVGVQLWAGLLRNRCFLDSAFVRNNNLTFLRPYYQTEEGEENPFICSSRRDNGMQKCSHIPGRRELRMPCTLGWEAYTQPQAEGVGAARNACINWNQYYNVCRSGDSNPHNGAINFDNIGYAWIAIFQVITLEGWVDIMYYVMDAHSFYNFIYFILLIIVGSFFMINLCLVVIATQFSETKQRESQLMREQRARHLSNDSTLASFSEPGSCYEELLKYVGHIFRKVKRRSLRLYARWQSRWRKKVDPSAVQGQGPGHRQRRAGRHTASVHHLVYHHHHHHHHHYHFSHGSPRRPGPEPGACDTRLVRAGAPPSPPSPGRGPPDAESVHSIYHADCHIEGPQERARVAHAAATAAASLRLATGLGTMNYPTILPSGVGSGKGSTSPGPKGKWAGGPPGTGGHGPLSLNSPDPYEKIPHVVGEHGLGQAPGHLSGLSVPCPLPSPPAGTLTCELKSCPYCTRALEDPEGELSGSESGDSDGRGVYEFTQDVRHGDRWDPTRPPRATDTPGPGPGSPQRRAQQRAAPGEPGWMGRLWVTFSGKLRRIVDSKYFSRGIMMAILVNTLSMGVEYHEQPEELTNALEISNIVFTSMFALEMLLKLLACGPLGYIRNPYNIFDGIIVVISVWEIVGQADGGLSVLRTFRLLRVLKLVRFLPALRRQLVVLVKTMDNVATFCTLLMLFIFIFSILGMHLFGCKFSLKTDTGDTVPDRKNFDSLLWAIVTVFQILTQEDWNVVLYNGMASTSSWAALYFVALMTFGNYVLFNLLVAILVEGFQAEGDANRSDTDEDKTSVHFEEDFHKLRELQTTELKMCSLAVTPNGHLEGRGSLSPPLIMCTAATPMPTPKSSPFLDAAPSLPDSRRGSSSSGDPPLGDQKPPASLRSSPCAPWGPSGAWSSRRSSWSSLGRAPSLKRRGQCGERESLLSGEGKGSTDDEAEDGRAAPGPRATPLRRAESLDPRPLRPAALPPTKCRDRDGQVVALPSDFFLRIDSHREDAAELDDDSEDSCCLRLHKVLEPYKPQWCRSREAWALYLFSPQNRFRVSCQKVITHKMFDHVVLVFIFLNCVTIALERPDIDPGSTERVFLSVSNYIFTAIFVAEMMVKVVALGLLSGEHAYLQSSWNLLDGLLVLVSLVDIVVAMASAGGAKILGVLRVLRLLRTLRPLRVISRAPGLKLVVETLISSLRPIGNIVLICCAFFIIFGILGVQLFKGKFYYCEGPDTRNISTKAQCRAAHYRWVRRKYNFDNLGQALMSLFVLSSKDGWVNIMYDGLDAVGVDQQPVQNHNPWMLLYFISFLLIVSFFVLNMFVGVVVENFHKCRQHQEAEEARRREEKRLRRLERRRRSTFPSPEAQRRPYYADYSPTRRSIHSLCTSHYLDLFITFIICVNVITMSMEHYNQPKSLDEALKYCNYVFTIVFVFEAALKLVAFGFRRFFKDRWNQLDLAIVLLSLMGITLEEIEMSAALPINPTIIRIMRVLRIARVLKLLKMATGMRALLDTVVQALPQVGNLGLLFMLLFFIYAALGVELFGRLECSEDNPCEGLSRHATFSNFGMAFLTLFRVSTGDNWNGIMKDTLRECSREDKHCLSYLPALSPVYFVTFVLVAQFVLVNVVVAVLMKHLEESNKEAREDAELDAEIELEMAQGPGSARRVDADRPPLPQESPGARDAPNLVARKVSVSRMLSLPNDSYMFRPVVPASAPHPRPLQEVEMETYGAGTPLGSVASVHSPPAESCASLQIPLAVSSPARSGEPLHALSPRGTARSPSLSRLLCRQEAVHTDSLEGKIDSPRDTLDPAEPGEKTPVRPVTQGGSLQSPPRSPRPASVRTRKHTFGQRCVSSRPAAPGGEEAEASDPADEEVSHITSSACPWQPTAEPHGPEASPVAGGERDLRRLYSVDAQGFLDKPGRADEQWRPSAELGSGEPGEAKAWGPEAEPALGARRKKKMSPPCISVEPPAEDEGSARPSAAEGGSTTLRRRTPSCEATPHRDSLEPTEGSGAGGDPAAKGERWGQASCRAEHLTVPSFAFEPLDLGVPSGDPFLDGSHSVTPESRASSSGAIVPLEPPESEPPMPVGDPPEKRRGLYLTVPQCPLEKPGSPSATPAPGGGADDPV
An asterisk follows results filed as active. Rule as the data show it, unless noted: active = inhibition above about 30%; inactive = the rest.

How did Cc1ccc(S(=O)(=O)NCCN=C(CN2CCCC2)NS(=O)(=O)c2ccc(C)cc2)cc1 do in these assays?
Ecoli tolC: 25; PostGolgi yeast: -2; Ecoli WT expand: -4; PostGolgi ctrl: 32*; PTK2B oligo ant: -0.59; Cav32 inh: 0.16

What do the screens show for `CC(C)(C)c1cnnn1-c1ccc(NC(=O)c2ccc(Br)o2)cc1`?
Ecoli tolC: 21; PostGolgi yeast: 5; Ecoli WT expand: 12; PostGolgi ctrl: 44*; PTK2B oligo ant: -1.2; Cav32 inh: -0.11

How did CCCCCCn1c(C)nc2c(c1=O)c1nc3ccccc3nc1n2/N=C/c1ccco1 do in these assays?
PostGolgi yeast: -8; Ecoli WT expand: -8; PostGolgi ctrl: -1; PTK2B oligo ant: -0.84; Cav32 inh: -5.1*

Results for Cc1ccc(S(=O)(=O)c2c(N)n(/N=C/c3ccco3)c3nc4ccccc4nc23)cc1 ?
Ecoli tolC: 15; PostGolgi yeast: 9; Ecoli WT expand: -14; PostGolgi ctrl: 41*; PTK2B oligo ant: -1.7; Cav32 inh: -2.1

How did COc1cccc(C2c3c(oc4ccc(Cl)cc4c3=O)C(=O)N2c2cc(C)on2)c1OC (configuration not stated) do in these assays?
Ecoli tolC: -3; PostGolgi yeast: -5; Ecoli WT expand: -12; PostGolgi ctrl: 10; PTK2B oligo ant: -1.2; Cav32 inh: -2

Results for O=C(O)C1=C[C@H](c2ccc(Br)cc2)C[C@H](OCc2ccc(CO)cc2)O1 ?
Cav32 inh: -0.042

Results for Cn1nc(-c2ccccc2)c(C(=O)Nc2ccc(C(F)(F)F)cc2)c1Cl ?
PostGolgi yeast: -6; Ecoli WT expand: -8; PostGolgi ctrl: 7; PTK2B oligo ant: 0.05; Cav32 inh: 0.59

What do the screens show for `CC1(C)CC(=O)C=C(NNC(=O)c2ccccc2O)C1`?
PostGolgi yeast: 1; Ecoli WT expand: 14; PostGolgi ctrl: -5; PTK2B oligo ant: -0.38; Cav32 inh: 2.5

How did COC(=O)c1ccccc1NC(=O)CN(CCc1ccccc1)S(C)(=O)=O do in these assays?
Ecoli tolC: 19; PostGolgi yeast: 3; Ecoli WT expand: 5; PostGolgi ctrl: -3; PTK2B oligo ant: 0.03; Cav32 inh: -0.84

What do the screens show for `CCOc1ccccc1OC(=O)c1ccco1`?
Ecoli tolC: -8; PostGolgi yeast: -2; Ecoli WT expand: 9; PostGolgi ctrl: 36*; PTK2B oligo ant: -0.31; Cav32 inh: 0.012

How did O=C(CSc1nnnn1C1CCCCC1)N1c2ccccc2Sc2ccccc21 do in these assays?
PostGolgi yeast: 21; Ecoli WT expand: -17; PostGolgi ctrl: 22; PTK2B oligo ant: -1.8; Cav32 inh: -6*

What do the screens show for `Cc1nn2c([nH]c(=O)c3ccccc32)c1C=O`?
PostGolgi yeast: -2; Ecoli WT expand: 5; PostGolgi ctrl: 5; PTK2B oligo ant: 1.7; Cav32 inh: 0.65

What do the screens show for `CCC(C)Nc1nc2c(c(=O)n(C)c(=O)n2C)n1Cc1ccc(F)cc1` (configuration not stated)?
Ecoli tolC: 19; PostGolgi yeast: -7; Ecoli WT expand: 1; PostGolgi ctrl: 35*; PTK2B oligo ant: -0.63; Cav32 inh: 0.27

What do the screens show for `CCC(C(=O)NCc1ccco1)N(C(=O)CNS(=O)(=O)c1ccc(C)cc1)c1ccccc1OC` (configuration not stated)?
Ecoli tolC: 6; PostGolgi yeast: -9; Ecoli WT expand: -2; PostGolgi ctrl: 1; PTK2B oligo ant: 0.49; Cav32 inh: -3.5*

What do the screens show for `COC(=O)c1ccc(N=C2S/C(=C\c3cc(C)n(-c4cccnc4)c3C)C(=O)N2C)cc1`?
PostGolgi yeast: 2; Ecoli WT expand: -6; PostGolgi ctrl: 32*; PTK2B oligo ant: -1; Cav32 inh: 0.38

Results for CC(C)(C)S(=O)(=O)c1cnc2c(-c3ccc(Cl)cc3)cnn2c1N ?
PostGolgi yeast: 4; Ecoli WT expand: -13; PostGolgi ctrl: 34*; PTK2B oligo ant: 0.21; Cav32 inh: 1.1

What do the screens show for `CCOC(=O)c1cc(C)sc1/N=C/C1=C(O)CCCC1=O`?
PTK2B oligo ant: -0.28

What do the screens show for `C/C(N)=C(/C#N)C(=O)CSc1nnc(COc2cc(C)ccc2C)o1`?
PostGolgi yeast: -8; Ecoli WT expand: 3; PostGolgi ctrl: 4; PTK2B oligo ant: 0.65; Cav32 inh: -1.3

How did CC(NC(=O)C(NC(=O)C1CCCN1C(=O)OC(C)(C)C)C(C)C)C(N)=O (configuration not stated) do in these assays?
Ecoli tolC: -17; PostGolgi yeast: -1; Ecoli WT expand: 5; PostGolgi ctrl: 2; PTK2B oligo ant: 1.3; Cav32 inh: 0.0012

How did CCOC(=O)Cc1nn2c(=O)cc(C)nc2s1 do in these assays?
Ecoli tolC: -9; PostGolgi yeast: -15; Ecoli WT expand: 1; PostGolgi ctrl: 3; PTK2B oligo ant: -0.33; Cav32 inh: -5*

What do the screens show for `COCCOc1cc(Nc2nnc(C(F)(F)F)s2)c(Cl)cc1Cl`?
PostGolgi yeast: 21; Ecoli WT expand: -6; PostGolgi ctrl: 32*; PTK2B oligo ant: -2.7; Cav32 inh: -1.8

Results for Cc1ccc(C)c(Oc2nnnn2-c2ccccc2)c1 ?
Ecoli tolC: 14; PostGolgi yeast: 11; Ecoli WT expand: 8; PostGolgi ctrl: 14; PTK2B oligo ant: -0.74; Cav32 inh: -2.4

How did CC1=CC(C)(C)N2C(=O)C3(C(C#N)=C(N)OC4=C3C(=O)CC(C)(C)C4)c3cccc1c32 (configuration not stated) do in these assays?
Ecoli tolC: -16; PostGolgi yeast: 2; Ecoli WT expand: -12; PostGolgi ctrl: 8; Cav32 inh: -0.32

What do the screens show for `C=CCn1c(SCC(=O)Nc2ncc(Cc3cc(Cl)ccc3Cl)s2)nnc1-c1ccncc1`?
PostGolgi yeast: -4; Ecoli WT expand: -1; PostGolgi ctrl: 4; PTK2B oligo ant: -0.63; Cav32 inh: 0.7

How did COc1ccc(-n2c(-c3ccc(F)cc3)cnc2SCC(=O)NCc2ccco2)cc1 do in these assays?
PostGolgi yeast: -1; Ecoli WT expand: 3; PostGolgi ctrl: 23; PTK2B oligo ant: -2.3; Cav32 inh: -5.7*

How did COc1cccc(-c2csc(N3CCN(Cc4ccccc4)CC3)n2)c1 do in these assays?
Ecoli tolC: 54; PostGolgi yeast: 1; Ecoli WT expand: -11; PostGolgi ctrl: 15; PTK2B oligo ant: 0.43; Cav32 inh: -0.042

Results for COc1cccc(-c2cc3nc(-c4ccccc4)cc(N4CCC5(CC4)OCCO5)n3n2)c1 ?
Ecoli tolC: -4; PostGolgi yeast: 0; Ecoli WT expand: -16; PostGolgi ctrl: 6; PTK2B oligo ant: -1; Cav32 inh: -2.1

Results for O=C1CC(N(CCc2ccccc2)C(=S)Nc2cc(Cl)ccc2Cl)C(=O)N1c1c(Cl)cccc1Cl (configuration not stated) ?
PostGolgi yeast: 5; Ecoli WT expand: -15; PostGolgi ctrl: -3; PTK2B oligo ant: -0.39; Cav32 inh: -2.6*
